# KCNQ1 act = potentiates or activates the human KCNQ1 potassium channel; CHO-K1 KCNQ1, thallium flux FluxOR fluorescence; stronger effect = higher value; B-score at 10 µM; 310,000 tested, 0.35% active; AID 2648; P51787;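 active = fluorescence ratio B-score, a plate-corrected score, at least three library SD, with initial intensity B-score within 5 SD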
# Target sequence (P51787 whole entry, looked up): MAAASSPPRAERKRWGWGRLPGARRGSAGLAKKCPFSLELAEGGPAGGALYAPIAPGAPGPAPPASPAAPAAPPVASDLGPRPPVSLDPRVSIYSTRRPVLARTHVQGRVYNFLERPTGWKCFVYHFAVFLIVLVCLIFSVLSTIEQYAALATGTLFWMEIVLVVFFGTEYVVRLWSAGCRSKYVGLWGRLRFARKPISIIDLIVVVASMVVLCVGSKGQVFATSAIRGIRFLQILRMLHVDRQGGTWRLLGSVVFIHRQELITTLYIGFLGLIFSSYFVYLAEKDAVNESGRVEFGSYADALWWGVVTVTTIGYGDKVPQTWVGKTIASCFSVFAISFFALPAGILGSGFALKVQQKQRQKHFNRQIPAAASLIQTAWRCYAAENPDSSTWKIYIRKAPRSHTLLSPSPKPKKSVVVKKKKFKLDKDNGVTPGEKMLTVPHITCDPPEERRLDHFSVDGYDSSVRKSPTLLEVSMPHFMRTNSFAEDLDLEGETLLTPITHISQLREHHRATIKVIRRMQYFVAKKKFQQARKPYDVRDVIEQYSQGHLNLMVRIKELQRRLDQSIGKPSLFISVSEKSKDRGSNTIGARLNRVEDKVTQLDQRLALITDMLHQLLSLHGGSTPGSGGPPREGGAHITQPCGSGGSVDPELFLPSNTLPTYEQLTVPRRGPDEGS
#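 Assay system: stable KCNQ1 CHO-K1 line; medium: assay buffer, equal DMSO in all wells; timing: 90 min dye loading and 20 min compound exposure, both at room temperature; technique: kinetic FluxOR thallium fluorescence, 10-s 1-Hz baseline, 110-s post-stimulus read; read-out basis: B score of baseline-normalized fluorescence ratio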
# KCNK3 block = human KCNK3 channel inhibition, primary screen. O14649. B-score at 10 µM. 340,000 tested, 0.84% active. AID 602410. CHO-KCNK3 thallium flux, FluxOR fluorescence; stronger effect = lower value;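 active = B-score under library mean minus 4 SD, starting fluorescence ratio at most library mean plus 5 SD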;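 note: more negative B-score means stronger inhibition of thallium flux through KCNK3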
# KCNK9 inh = human KCNK9 channel inhibition. 310,000 tested, 1.2% active. HEK293 KCNK9, FluxOR thallium flux fluorescence; stronger effect = lower value. Q9NPC2. B-score at 10 µM;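 active = ratio B-score over 3 SD below the library mean, with starting fluorescence within 5 SD of its mean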;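 note: negative B-score means less thallium flux so channel inhibition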
# KCNQ1 block = human KCNQ1 channel inhibition; P51787; AID 2642; 310,000 tested, 1.3% active; CHO-K1 KCNQ1, FluxOR thallium flux fluorescence; stronger effect = higher value; B-score at 10 µM;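 active = compounds whose thallium flux B-score, printed positive for inhibition, exceeds three library SD while starting fluorescence stays within three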;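 note: channel opened by potassium depolarization with thallium stimulus after 20 min compound exposure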
# hERG protect = hERG (human) protection from proarrhythmic block | AID 1511 | activation (rescue from dofetilide block), less the hit threshold, % at 10 µM | CHO-hERG, FluxOR thallium flux, dofetilide IC70 present | Q12809 | 310,000 tested, 0.51% active;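 active = activation above the mean of controls blocked by dofetilide plus 5 SD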;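 note: thallium influx through hERG after potassium depolarization seen as dye fluorescence rise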
# KCNK9 inh conf = human KCNK9 inhibitor confirmation; shares compounds with KCNK9 inh; HEK293 KCNK9 cells, FluxOR thallium flux fluorescence; inhibition, % at 10 µM; 4,900 tested, 43% active; AID 492992;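 active = thallium signal inhibited by more than 5 SD of the compound-free buffer control wells, on both duplicate plates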;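 note: 0% = assay buffer control wells without compound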
# Kir21 sel = tests whether KCNK9 modulators also affect mouse Kir2.1; shares compounds with KCNK9 inh; Kir2.1 cells, FluxOR thallium flux fluorescence; inhibition, % at 10 µM; 4,900 tested, 4% active; AID 492993;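 active = thallium signal drop more than 5 SD beyond the mean of the no-compound control wells, seen in both duplicate plates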;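 note: signal is fluorescence rise after thallium addition divided by baseline fluorescence; plate controls were assay buffer only for no effect and full block by chlorpromazine control for full effect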
# HEK293 Tl ctr = second counter-screen for KCNK9 modulators: effect in non-induced cells; inhibition, % at 10 µM; non-induced KCNK9-HEK293, FluxOR thallium flux; AID 492997; shares compounds with KCNK9 inh; 4,900 tested, 40% active;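 active = thallium signal drop beyond 5 SD of the untreated control mean, on both duplicate plates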;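 note: plate controls were buffer only IC0 wells for no effect and SID17386958 at its maximal inhibitory level for full effect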
# KCNK3 confirm = human KCNK3 channel inhibition, confirmation assay; shares compounds with KCNK3 block; ratio percent of control, % at 10 µM; 2,400 tested, 99% active; CHO-KCNK3 thallium flux, FluxOR fluorescence; 0% buffer, 100% carvedilol maximal block;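 active = ratio percent of control, averaged over triplicates, above buffer control mean plus 5 SD, cut at about 64% in these data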;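 note: ratio is the fluorescence rise from min to max over baseline after thallium stimulus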
# KCNK3 noninduced = counter-screen for KCNK3 inhibitors: effect in non-induced cells; non-induced KCNK3 parental cells, FluxOR thallium flux; stronger effect = lower value; shares compounds with KCNK3 block; thallium flux ratio (lower = more inhibition) at 10 µM; 2,400 tested, 40% active;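 active = thallium flux ratio, averaged over three wells, more than 5 SD below the buffer control mean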;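 note: host cells are CHO cells without KCNK3 induction; ratio is peak minus trough fluorescence over baseline then normalized to buffer controls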
# The depositor's hits bear a star; i = inactive; / = no result shown. This is a sample that favours compounds with a hit; in the whole collection about 3.1% have one here.
SMILES,KCNQ1 act,KCNK3 block,KCNK9 inh,KCNQ1 block,hERG protect,KCNK9 inh conf,Kir21 sel,HEK293 Tl ctr,KCNK3 confirm,KCNK3 noninduced
CC1=C([N+](=O)[O-])C(c2ccccc2)C2=C(N1)c1ccccc1C2=O (stereo not given),i,i,i,i,-15,/,/,/,/,/
CCOC(=O)C1CCN(Cc2cc(=O)oc3c(C)c(C)ccc23)CC1,i,i,i,i,-7,i,i,i,/,/
Cc1cc(NC(=O)Nc2ccc(Cl)c(Cl)c2)n(-c2ccccc2)n1,i,i,i,i,-11,/,/,/,/,/
Cc1ccc(S(=O)(=O)N(C)c2ccc(C(=O)N3CCc4ccccc4C3)cc2)cc1,i,i,i,i,-9,i,i,i,/,/
CCCCCOC(=O)c1ccc(NC(=O)c2ccco2)cc1,i,i,-12*,i,-7,49%*,i,i,123*,0.15*
O=C(Nc1ccc(S(=O)(=O)N2CCOCC2)cc1)c1cc(-c2cc(Cl)ccc2O)n[nH]1,i,-8.7*,i,i,-16,/,/,/,128*,0.13*
CSc1nsc(SC)c1C(=O)Nc1ccc(C(C)(C)C)cc1,i,-13*,-14*,i,-2,53%*,i,28%*,112*,i
CCN1CC2=C(OC(N)=C(C#N)C2c2cccs2)/C(=C\c2cccs2)C1 (stereo not given),i,i,-8.7*,i,-8,28%*,i,26%*,130*,0.12*
COCCn1c(=NC(=O)CSC(C)=O)sc2cc(OC)ccc21,i,-8.9*,-16*,i,-10,60%*,i,26%*,93*,i
O=C(Nc1ccc(Cl)c(S(=O)(=O)N2CCOCC2)c1)c1cc(-c2ccccn2)nc2ccccc12,i,-8.8*,-9.5*,i,-21,i,i,i,123*,i
COc1ccc(Cl)cc1NC(=O)CN(C)Cc1cccs1,i,-13*,-21*,i,-4,74%*,i,50%*,108*,i
O=C1CC2(CCCCC2)Oc2ccc(Cl)cc21,i,i,i,i,1,/,/,/,/,/
CCn1c(SCC(=O)Nc2nc3ccccc3s2)nc2c(c1=O)SC(C)C2 (stereo not given),i,/,i,i,-7,/,/,/,/,/
Cc1cc(OCC(=O)N2CCc3ccccc3C2)c2c(-c3ccccc3)cc(=O)oc2c1,i,-11*,i,i,-3,i,i,i,99*,i
COc1ccc(N2CCN(Cc3csc(C)c3-c3ccc(C)cc3)CC2)cc1,i,i,i,i,-3,i,i,i,/,/
O=S(=O)(c1ccccc1)N1CCN=C1SCc1ccccc1Cl,i,-11*,-9.7*,i,-3,34%*,i,44%*,114*,i
Cc1sc2ncnc(N3CCN(S(=O)(=O)c4ccc(F)cc4)CC3)c2c1C,i,-11*,i,i,-11,/,/,/,124*,0.16*
Cc1cccc(C)c1NC(=O)c1sccc1SCc1cccc(C(F)(F)F)c1,i,-9.4*,-14*,i,-9,56%*,49%*,45%*,101*,0.16*
O=C(CCCSc1nnnn1-c1cccc2ccccc12)c1ccc(F)cc1,i,-9.6*,-8.2*,i,-15,i,34%*,i,102*,i
O=C(OCC(=O)N1CCc2ccccc21)c1cccc(S(=O)(=O)N2CCCc3ccccc32)c1,i,i,i,i,-4,i,i,i,/,/
Cc1ccccc1OCC(=O)N1N=C(C(F)(F)F)CC1(O)C(C)(C)C (stereo not given),i,i,i,i,-11,/,/,/,/,/
O=C(NCCc1ccccc1)C1CCN(C(=O)c2ccc([N+](=O)[O-])cc2)CC1,i,i,i,i,-9,/,/,/,/,/
C[n+]1cccc(/C=N/Nc2nc(Cl)c(C#N)c(Cl)c2Cl)c1,i,i,i,i,-5,i,i,i,/,/
CC1C=CC=CC=CC=CC=CC=CC=CC(OC2OC(C)C(O)C(N)C2O)CC2OC(O)(CC(O)CC(O)C(O)CCC(O)CC(O)CC(=O)OC(C)C(C)C1O)CC(O)C2C(=O)O (stereo not given),/,i,/,/,/,/,/,/,/,/
COC(=O)COc1ccc(/C=N/NC(=O)CN(c2ccccc2OC)S(=O)(=O)c2ccccc2)cc1,i,-16*,-13*,i,-22,i,i,i,116*,0.14*
SMILES,KCNQ1 act,KCNK3 block,KCNK9 inh,KCNQ1 block,hERG protect,KCNK9 inh conf,Kir21 sel,HEK293 Tl ctr,KCNK3 confirm,KCNK3 noninduced
O=C(Cc1cccc2ccccc12)Nc1ccccc1,i,i,i,i,-7,/,/,/,/,/
Cc1ccc(C(=O)NCCn2ccc3ccccc32)cc1[N+](=O)[O-],i,i,i,i,-21,i,i,i,/,/
O=C(O)c1cc(S(=O)(=O)NC23CC4CC(CC(C4)C2)C3)ccc1Cl,i,i,i,i,-2,/,/,/,/,/
C=CCn1c(SCC(=O)c2cccs2)nc2sc(C)c(C)c2c1=O,i,-9.5*,i,i,-3,/,/,/,115*,0.15*
O=C1COc2cc(O)ccc21,/,i,/,/,/,/,/,/,/,/
COc1cccc(C(=O)OCCN2CCCCC2)c1,i,i,i,i,-8,i,i,i,/,/
O=C1CC(=O)C(n2cncn2)C(c2ccc(Cl)cc2)C1 (stereo not given),i,i,i,i,-8,/,/,/,/,/
CCOC(=O)c1ccc(NC(=O)c2cccc3c2C(=O)N(CC2CCCO2)C3)cc1 (stereo not given),i,-9.3*,-8.6*,i,-20,64%*,i,i,131*,0.13*
CCOCC(=O)Nc1cc(C(F)(F)F)ccc1Oc1cccc(Br)c1,i,i,-12*,i,-4,74%*,i,54%*,99*,i
Cc1cc(C)cc(C(=O)NC(=S)Nc2ccc(Cc3ccncc3)cc2)c1,i,-10*,i,i,-10,i,i,i,98*,i
CC(=O)c1ccc2noc(-c3ccccc3)c2c1,i,i,i,i,-14,/,/,/,/,/
